18 compounds from ChEMBL document CHEMBL3259714, “Pyrazolo[4,3-e][1,2,4]triazine sulfonamides as carbonic anhydrase inhibitors with antitumor activity” (Bioorg Med Chem, 2014) can be followed below.

The test system of assay [1] is MDA-MB-231. Briefly: Cytotoxicity against human MDA-MB-231 cells assessed as growth inhibition after 24 hrs by MTT assay. The assay is classed as functional, cell-based. The following applies: for IC50: MDA-MB-231, 24 h. A digest of the protocol: (§1)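 Confluent cells in 6-well plates treated 24 h with a range of concentrations, then washed with PBS. MTT (0.5 mg/ml in PBS) added for 4 h at 37 °C, 5% CO₂. Dye dissolved in 0.1 mol/l HCl in isopropanol and read at 570 nm. Viability given as % of untreated control, run in triplicate. IC50 taken from dose-response curves as 50% viable cells versus control.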
Background: Tetrazolium dyes change colour on reduction, which living cells bring about.

Assay [2] has as its system MDA-MB-231. Nature of the assay: Cytostatic activity against human MDA-MB-231 cells assessed as inhibition of DNA synthesis after 24 hrs by [3H]thymidine incorporation assay. Type of assay: functional, cell-based. The essentials:
(§2)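 Cells kept in DMEM with 10% FBS and penicillin/streptomycin at 37 °C. Seeded in 6-well plates and grown to about 80% confluency, in DMEM without phenol red with 10% CPSR1. Exposed to a range of concentrations plus 0.5 μCi [³H]-thymidine for 24 h at 37 °C. Cells trypsinized and washed with cold PBS until wash dpm matched the reagent control. Uptake counted by liquid scintillation as dpm/well. IC50 is mean ± S.D. of four independent experiments.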

Assay [3] relates to MCF7. Briefly: Cytotoxicity against human MCF7 cells assessed as growth inhibition after 24 hrs by MTT assay. Type of assay: functional, cell-based. The following applies: for IC50: MCF7, 24 h. A digest of the protocol:
as §1

Assay [4] has as its system MCF7. Briefly: Cytostatic activity against human MCF7 cells assessed as inhibition of DNA synthesis after 24 hrs by [3H]thymidine incorporation assay. Type of assay: functional, cell-based. The essentials: as §2
A further assay has as its target Carbonic anhydrase 1 (Homo sapiens, UniProt P00915). Briefly: Inhibition of human carbonic anhydrase 1-mediated CO2 hydration preincubated for 15 mins by stopped-flow assay.
The target in the next assay is Carbonic anhydrase 2 (Homo sapiens, UniProt P00918). Nature of the assay: Inhibition of human carbonic anhydrase 2-mediated CO2 hydration preincubated for 15 mins by stopped-flow assay.
A further assay has as its target Carbonic anhydrase 12 (Homo sapiens, UniProt O43570). Briefly: Inhibition of human carbonic anhydrase 12-mediated CO2 hydration preincubated for 15 mins by stopped-flow assay.
A further assay concerns the target Carbonic anhydrase 9 (Homo sapiens, UniProt Q16790). Briefly: Inhibition of human carbonic anhydrase 9-mediated CO2 hydration preincubated for 15 mins by stopped-flow assay.
Assay [5] has as its system MCF7. Nature of the assay: Inhibition of collagen synthesis in human MCF7 cells assessed as 5-[3H]-proline incorporation into proteins susceptible to action of bacterial collagenase after 24 hrs. Type of assay: functional, cell-based. The essentials:
(§3)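 Cells labelled 24 h in growth medium with 5-[³H]proline (5 μCi/mL, 28 Ci/mmol) at a range of compound concentrations. Collagen share of incorporated label found by digesting proteins with purified Clostridium histolyticum collagenase (Peterkofsky method). Cell and medium fractions combined. IC50 is the mean ± S.D. of three independent experiments run in duplicate.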

Assay [6] relates to MDA-MB-231. Nature of the assay: Inhibition of collagen synthesis in human MDA-MB-231 cells assessed as 5-[3H]-proline incorporation into proteins susceptible to action of bacterial collagenase after 24 hrs. The assay is classed as functional, cell-based. A digest of the protocol: as §3

Some results are limits rather than exact numbers.

Chain of Carbonic anhydrase 1 (P00915 whole entry): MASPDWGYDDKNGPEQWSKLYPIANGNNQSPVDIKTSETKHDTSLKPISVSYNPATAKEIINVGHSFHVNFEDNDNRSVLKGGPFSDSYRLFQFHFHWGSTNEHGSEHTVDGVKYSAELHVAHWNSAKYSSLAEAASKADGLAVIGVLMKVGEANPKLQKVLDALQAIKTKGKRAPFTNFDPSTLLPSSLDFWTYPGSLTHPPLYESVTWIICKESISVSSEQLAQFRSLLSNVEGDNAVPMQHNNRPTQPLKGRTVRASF
Chain of Carbonic anhydrase 12 (O43570 whole entry): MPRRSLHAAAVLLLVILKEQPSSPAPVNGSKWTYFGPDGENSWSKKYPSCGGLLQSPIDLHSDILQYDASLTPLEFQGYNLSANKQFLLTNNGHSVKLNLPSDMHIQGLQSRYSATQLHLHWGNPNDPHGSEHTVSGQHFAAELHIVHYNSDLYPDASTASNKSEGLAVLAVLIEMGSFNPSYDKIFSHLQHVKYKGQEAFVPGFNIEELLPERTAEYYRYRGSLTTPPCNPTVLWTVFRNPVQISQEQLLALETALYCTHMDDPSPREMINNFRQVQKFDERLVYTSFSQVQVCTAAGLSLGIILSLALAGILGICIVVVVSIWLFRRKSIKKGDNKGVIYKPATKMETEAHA

Usually IC50 stands for the concentration at which inhibition is half-maximal. With `CCOc1ccc(S(=O)(=O)N2CCN(C)CC2)cc1-c1nnc2c(n1)c(C)nn2C`, the “growth inhibition (GI)” value with MDA-MB-231 [1] and in the assay with MCF7 [3] was “Dose-dependent effect” each time. The IC50 in the assay with MDA-MB-231 [1] was found to be 115 µM; in the assay with MDA-MB-231 [2], 152 µM; in the assay on MCF7 [3], 110 µM; with MCF7 [4] it was 140 µM. The inhibition entry in the assay on MDA-MB-231 [2] and with MCF7 [4] was “Dose-dependent effect” in each case.

By Ki is commonly meant the equilibrium dissociation constant of an inhibitor or competing ligand from its target. In the case of `Cc1nn(C)c2nnc(Nc3ccccc3)nc12`, the Ki on Carbonic anhydrase 1 was more than 50 µM; at Carbonic anhydrase 2, 0.826 µM; at Carbonic anhydrase 12 it was 0.009 µM; on Carbonic anhydrase 9 it was 0.082 µM.

Consider `CCOc1ccc(S(=O)(=O)N2CCCCC2)cc1-c1nnc2c(n1)c(C)nn2C`, for which the “growth inhibition (GI)” value with MDA-MB-231 [1] and with MCF7 [3] was “Dose-dependent effect” throughout. Also, the IC50 in the assay on MDA-MB-231 [1] was 98 µM; in the assay with MDA-MB-231 [2], 126 µM; in the assay on MCF7 [3] it was 105 µM; with MCF7 [4], 112 µM. For the same compound, the inhibition entry with MDA-MB-231 [2] and in the assay on MCF7 [4] was “Dose-dependent effect” in each case.

Take `Cc1nn(C)c2nnc(Nc3ccc(S(=O)(=O)NCCN4CCOCC4)cc3)nc12`: the IC50 with MCF7 [5] worked out at 140 µM; in the assay on MDA-MB-231 [6], 137 µM. Also, the Ki at Carbonic anhydrase 1 was more than 50 µM; on Carbonic anhydrase 2, 0.719 µM; on Carbonic anhydrase 12, 0.0062 µM; on Carbonic anhydrase 9, 0.824 µM. In addition, the inhibition result in the assay on MDA-MB-231 [2] and with MCF7 [4] was “Dose-dependent effect” in each case.

As for `CCOc1ccc(S(=O)(=O)NCCO)cc1-c1nnc2c(n1)c(C)nn2C`, the “growth inhibition (GI)” value with MDA-MB-231 [1] and in the assay on MCF7 [3] was “Dose-dependent effect” each time. In addition, the IC50 in the assay on MDA-MB-231 [1], with MDA-MB-231 [2], with MCF7 [3] and in the assay on MCF7 [4] was more than 200 µM in each case. The inhibition entry in the assay on MDA-MB-231 [2] and with MCF7 [4] was “Dose-dependent effect” throughout.

`Cc1nn(C)c2nnc(Nc3ccc(S(=O)(=O)N4CCOCC4)cc3)nc12`: the IC50 in the assay on MCF7 [5] and with MDA-MB-231 [6] was more than 200 µM each time. For the same compound, the inhibition entry in the assay with MDA-MB-231 [2] and in the assay on MCF7 [4] was “Dose-dependent effect” in each case.

`CCOc1ccc(S(=O)(=O)NCCN2CCOCC2)cc1-c1nnc2c(n1)c(C)nn2C`: the “growth inhibition (GI)” value in the assay on MDA-MB-231 [1] and with MCF7 [3] was “Dose-dependent effect” throughout. The IC50 in the assay with MDA-MB-231 [1] stood at 136 µM; in the assay on MDA-MB-231 [2], 156 µM; in the assay with MCF7 [3], 132 µM; in the assay on MCF7 [4], 145 µM. Besides, the inhibition entry in the assay on MDA-MB-231 [2] and in the assay with MCF7 [4] was “Dose-dependent effect” each time.

As for `Cc1nn(C)c2nnc(Nc3ccc(S(N)(=O)=O)cc3)nc12`, the Ki came out at 0.27 µM on Carbonic anhydrase 1, 0.008 µM on Carbonic anhydrase 2, 0.0079 µM on Carbonic anhydrase 12 and 0.0438 µM at Carbonic anhydrase 9.

With `Cc1nn(C)c2nnc(Nc3ccc(S(=O)(=O)NCCO)cc3)nc12`, the IC50 in the assay on MCF7 [5] and in the assay with MDA-MB-231 [6] was more than 200 µM throughout. Moreover, the Ki at Carbonic anhydrase 1 is more than 50 µM; at Carbonic anhydrase 2 it was 0.772 µM; on Carbonic anhydrase 12, 0.0075 µM; on Carbonic anhydrase 9, 0.0265 µM. Besides, the inhibition entry with MDA-MB-231 [2] and in the assay with MCF7 [4] was “Dose-dependent effect” throughout.

As for `Cc1nn(C)c2nnc(Nc3ccc(S(=O)(=O)NCCN)cc3)nc12`, the values for the IC50 in the assay on MCF7 [5] and in the assay with MDA-MB-231 [6] were 112 µM and 95 µM, respectively. For the same compound, the Ki at Carbonic anhydrase 1 is more than 50 µM; on Carbonic anhydrase 2, 0.0621 µM; on Carbonic anhydrase 12 it was 0.0071 µM; at Carbonic anhydrase 9 it was 0.0237 µM. For the same compound, the inhibition result in the assay on MDA-MB-231 [2] and in the assay on MCF7 [4] was “Dose-dependent effect” each time.

For `CCOc1ccc(S(=O)(=O)N2CCCC2)cc1-c1nnc2c(n1)c(C)nn2C`, the “growth inhibition (GI)” value with MDA-MB-231 [1] and in the assay on MCF7 [3] was “Dose-dependent effect” throughout. Further, the IC50 stood at 120 µM with MDA-MB-231 [1], 159 µM with MDA-MB-231 [2], 112 µM in the assay with MCF7 [3] and 130 µM in the assay with MCF7 [4]. For the same compound, the inhibition entry in the assay on MDA-MB-231 [2] and in the assay with MCF7 [4] was “Dose-dependent effect” throughout.

Take `O=C(O)CCCc1ccc(N(CCCl)CCCl)cc1` [CHLORAMBUCIL]: the “growth inhibition (GI)” value with MDA-MB-231 [1] and in the assay with MCF7 [3] was “Dose-dependent effect” in each case. Further, the figures for the IC50 in the assay with MCF7 [5] and with MDA-MB-231 [6] were 52 µM and 72 µM, respectively. Also, the inhibition entry with MDA-MB-231 [2] and in the assay on MCF7 [4] was “Dose-dependent effect” each time.

`Cc1nn(C)c2nnc(Nc3ccc(S(=O)(=O)N4CCN(C)CC4)cc3)nc12`: the IC50 was 47 µM with MCF7 [5] and 58 µM with MDA-MB-231 [6]. In addition, the Ki is more than 50 µM at Carbonic anhydrase 1, 0.667 µM on Carbonic anhydrase 2, 0.0053 µM at Carbonic anhydrase 12 and more than 50 µM at Carbonic anhydrase 9. In addition, the inhibition entry in the assay on MDA-MB-231 [2] and in the assay with MCF7 [4] was “Dose-dependent effect” throughout.

In the case of `CCOc1ccc(S(=O)(=O)N2CCCNCC2)cc1-c1nnc2c(n1)c(C)nn2C`, the “growth inhibition (GI)” value with MDA-MB-231 [1] and in the assay with MCF7 [3] was “Dose-dependent effect” throughout. The half-maximal inhibitory concentration (IC50) was found to be 130 µM in the assay on MDA-MB-231 [1], 115 µM with MDA-MB-231 [2], 123 µM in the assay on MCF7 [3] and 129 µM with MCF7 [4]. For the same compound, the inhibition entry in the assay on MDA-MB-231 [2] and in the assay with MCF7 [4] was “Dose-dependent effect” in each case.

For the compound `CCOc1ccc(S(=O)(=O)N2CCNCC2)cc1-c1nnc2c(n1)c(C)nn2C`, the “growth inhibition (GI)” value with MDA-MB-231 [1] and in the assay with MCF7 [3] was “Dose-dependent effect” each time. Also, the IC50 in the assay on MDA-MB-231 [1] was 182 µM; in the assay on MDA-MB-231 [2], 164 µM; in the assay with MCF7 [3], 172 µM; in the assay on MCF7 [4], 150 µM. The inhibition entry in the assay on MDA-MB-231 [2] and in the assay on MCF7 [4] was “Dose-dependent effect” in each case.

Turning to `CCOc1ccc(S(=O)(=O)N2CCOCC2)cc1-c1nnc2c(n1)c(C)nn2C`, the “growth inhibition (GI)” value with MDA-MB-231 [1] and in the assay on MCF7 [3] was “Dose-dependent effect” each time. The IC50 stood at 189 µM with MDA-MB-231 [1], 160 µM in the assay with MDA-MB-231 [2], 181 µM in the assay on MCF7 [3] and 148 µM in the assay on MCF7 [4]. Also, the inhibition result in the assay on MDA-MB-231 [2] and with MCF7 [4] was “Dose-dependent effect” each time.

For the compound `Cc1nn(C)c2nnc(S(C)(=O)=O)nc12`, the Ki is more than 50 µM at Carbonic anhydrase 1, 0.774 µM at Carbonic anhydrase 2, 0.0066 µM on Carbonic anhydrase 12 and 0.089 µM at Carbonic anhydrase 9.

With `CCOc1ccc(S(=O)(=O)NCCN)cc1-c1nnc2c(n1)c(C)nn2C`, the “growth inhibition (GI)” value with MDA-MB-231 [1] and with MCF7 [3] was “Dose-dependent effect” in each case. Also, the IC50 in the assay on MDA-MB-231 [1] was more than 200 µM; with MDA-MB-231 [2], 200 µM; in the assay on MCF7 [3] it was 190 µM; in the assay on MCF7 [4], more than 200 µM. Further, the inhibition result in the assay on MDA-MB-231 [2] and in the assay with MCF7 [4] was “Dose-dependent effect” throughout.
